The record followed here is ChEMBL document CHEMBL2021787 (Bioorg Med Chem Lett, 2012).

Broadly, the MIC is the least concentration at which growth counts as inhibited. The Cmax is the highest concentration seen after dosing. A word on the bioavailability: it is the share of a dose that reaches the circulation, judged against a reference dose that is usually intravenous. A low value points to poor availability. The AUC(0-t) is the area under the concentration-time curve up to a stated or last time point. The Vd is the apparent volume that relates the amount in the body to the concentration in plasma or blood. As usually defined, the clearance is a measure of how efficiently the substance is removed, as volume per time. By Tmax is commonly meant the time at which the peak concentration occurs. One may read the half-life as the time in which the quantity being followed falls by half. Read a high half-life as slow loss.

Data set [1] concerns Mycobacterium tuberculosis. Briefly: Antimycobacterial activity against Mycobacterium tuberculosis H37Rv by agar dilution method. In kind it is functional. The essentials: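 Agar dilution on Middlebrook 7H11 agar supplemented with OADC, following the NCCLS approach, using log-phase M. tuberculosis cultures. Run in triplicate. MIC was taken as the lowest concentration giving complete inhibition of growth.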
On the technique in general: In agar dilution, organisms are placed on agar that contains the substance at set levels.

Another data set has as its system HepG2. Description: Cytotoxicity against human HepG2 cells at 20 to 25 uM after 48 hrs by MTT assay. The following applies: hepg2, 48 h. The format is cell-based. Summed up:
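HepG2 cells were seeded at 2500/well and grown 24 h, then exposed to compound for 48 h. MTT (20 µL of a 5 mg/mL stock) was added for 2.5 h at 37 °C, and OD was read at 570 nm. Results are reported as % inhibition at a single concentration.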

The nature of data set [2]: Cmax in Wistar rat at 10 mg/kg, iv administered as single bolus dose. The format is ADME, organism-based. Also noted: dose 10 mg/kg, route intravenous. The following applies: in vivo. Summed up:
(§1)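 Male Wistar rats given a single iv bolus of 10 mg/kg in 20% propylene glycol, 10% cremophor ELP and 20% N-methylpyrrolidone in normal saline. Plasma was assayed by reverse-phase HPLC with PDA detection. Parameters came from plasma concentration–time data by non-compartmental analysis.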

The nature of data set [3]: Cmax in Wistar rat at 50 mg/kg, po administered as single dose. Conditions: in vivo. Also noted: dose 50 mg/kg, route oral. The format is ADME, organism-based. Summed up:
(§2)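 Male Wistar rats got a single oral dose of 50 mg/kg as a suspension in 0.25% sodium CMC with Tween 80. Plasma was measured by reverse-phase HPLC with PDA detection and analysed non-compartmentally. AUC covered 10 h. Bioavailability was derived against a separate 10 mg/kg iv bolus dose in the same vehicle system as the iv study.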

Data set [4] in a line: (§3) Oral bioavailability in Wistar rat at 50 mg/kg administered as single dose. The format is ADME, organism-based. Conditions: Wistar, in vivo. The essentials:
as §2

Data set [5] is described as follows: (§4) AUC (0 to t) in Wistar rat at 50 mg/kg, po administered as single dose. Conditions: Wistar, plasma. The format is ADME, organism-based, Plasma. Details: dose 50 mg/kg, route oral. Summed up:
as §2

The nature of data set [6]: Volume of distribution in Wistar rat at 10 mg/kg, iv administered as single bolus dose. Conditions: in vivo. In kind it is ADME, organism-based. Also noted: dose 10 mg/kg, route intravenous. Summed up: as §1
The nature of data set [7]: Plasma clearance in Wistar rat at 10 mg/kg, iv administered as single bolus dose. In kind it is ADME, organism-based. Also noted: dose 10 mg/kg, route intravenous. Summed up: as §1
Data set [8] in a line: Tmax in Wistar rat at 50 mg/kg, po administered as single dose. Conditions: in vivo. In kind it is ADME, organism-based. Also noted: dose 50 mg/kg, route oral. Summed up: as §2
Data set [9] can be described thus: Half life in Wistar rat at 10 mg/kg, iv administered as single bolus dose. Details: dose 10 mg/kg, route intravenous. The format is ADME, organism-based. The following applies: in vivo. Summed up:
as §1

Data set [10] in a line: (§5) AUC (0 to t) in Wistar rat at 10 mg/kg, iv administered as single bolus dose. Details: dose 10 mg/kg, route intravenous. The following applies: Wistar, plasma. The format is ADME, organism-based, Plasma. The essentials:
as §1

For data set [11], the system named is Mycobacterium tuberculosis. Description: Ratio of INH MIC to compound MIC for Mycobacterium tuberculosis H37Rv by agar dilution method. In kind it is functional.
Data set [12] in a line: Elimination rate constant in Wistar rat at 10 mg/kg, iv administered as single bolus dose. The format is ADME, organism-based. Also noted: dose 10 mg/kg, route intravenous. Conditions: in vivo. The essentials:
as §1

Data set [13] deals with Rattus norvegicus. The data set is described as §3. The format is ADME, organism-based. The following applies: in vivo. Summed up: as §2
Data set [14] concerns Rattus norvegicus. The data set is described as §4. Also noted: dose 50 mg/kg, route oral. The format is ADME, organism-based, Plasma. Conditions: in vivo. The essentials:
as §2

The test system of data set [15] is Rattus norvegicus. The data set is described as §5. Details: dose 10 mg/kg, route intravenous. Conditions: in vivo. In kind it is ADME, organism-based, Plasma. Summed up:
as §1

In data set [1], `CC1(C)CC(=O)C2=C(C1)N(NC(=O)c1ccncc1)C1=C(C(=O)CC(C)(C)C1)C2c1ccccc1OCc1ccccc1` gave an MIC of 0.17 µM.
Take `C/C(=N/NC(=O)c1ccncc1)c1cccc(CN2CCNCC2)c1O`: 0.56 µM was the least that counted as inhibitory in data set [1] (MIC).
In turn, `O=C(NN1C(=O)CCSC1c1ccccc1)c1ccncc1` (stereo not drawn) registered an MIC in data set [1] of 9.9 µM. The compound also returned an Activity in the data set on HepG2 of 10.6%.
Taken in the same sequence, the figures for `Cc1ccccc1C1SCCC(=O)N1NC(=O)c1ccncc1` (stereo not drawn) were 9.56 µM and 12.6%.
The matching figures for `Cc1cccc(C2SCCC(=O)N2NC(=O)c2ccncc2)c1` (stereo not drawn): 9.56 µM and 8.6%.
The matching figures for `Cc1ccc(C2SCCC(=O)N2NC(=O)c2ccncc2)cc1` (stereo not drawn): 9.56 µM and 12.4%.
In data set [1], `COc1ccccc1C1SCCC(=O)N1NC(=O)c1ccncc1` (stereo not drawn) returned an MIC of 9.08 µM. The compound further came in with an Activity with HepG2 of 15.2%.
The matching figures for `COc1cccc(C2SCCC(=O)N2NC(=O)c2ccncc2)c1` (stereo not drawn): 9.08 µM and 10.4%.
As for `COc1ccc(C2SCCC(=O)N2NC(=O)c2ccncc2)cc1` (stereo not drawn), inhibition of growth in [1] (MIC) required 4.54 µM. The Activity with HepG2 is recorded as 12.6%.
Taken in the same sequence, the figures for `COc1cc(C2SCCC(=O)N2NC(=O)c2ccncc2)cc(OC)c1OC` (stereo not drawn) were 7.76 µM and 8.6%.
Taken in the same sequence, the figures for `COc1cc(C2SCCC(=O)N2NC(=O)c2ccncc2)ccc1O` (stereo not drawn) were 8.7 µM and 16.11%.
Taken in the same sequence, the figures for `O=C(NN1C(=O)CCSC1c1ccccc1O)c1ccncc1` (stereo not drawn) were 19 µM and 8.6%.
The compound `O=C(NN1C(=O)CCSC1c1cccc(O)c1)c1ccncc1` (stereo not drawn) showed a minimum inhibitory concentration (MIC) in data set [1] of 9.49 µM. The same compound showed an Activity in the data set on HepG2 of 8.2%.
Taken in the same sequence, the figures for `O=C(NN1C(=O)CCSC1c1ccc(O)cc1)c1ccncc1` (stereo not drawn) were 18.9 µM and 10.7%.
The matching figures for `CN(C)c1ccc(C2SCCC(=O)N2NC(=O)c2ccncc2)cc1` (stereo not drawn): 8.78 µM and 4.6%.
Taken in the same sequence, the figures for `CC(C)c1ccc(C2SCCC(=O)N2NC(=O)c2ccncc2)cc1` (stereo not drawn) were 2.14 µM and 19%.
In turn, `O=C(NN1C(=O)CCSC1c1ccccc1OCc1ccccc1)c1ccncc1` (stereo not drawn) yielded an MIC in data set [1] of 0.24 µM. This compound also had an Activity in the data set on HepG2 of 10.6%.
The matching figures for `O=C(NN1C(=O)CCSC1c1cccc(OCc2ccccc2)c1)c1ccncc1` (stereo not drawn): 0.24 µM and 12.6%.
Consider `O=C(NN1C(=O)CCSC1c1ccc(OCc2ccccc2)cc1)c1ccncc1` (stereo not drawn), for which the Cmax stood at 5290 ng/mL in data set [2] and 1310 ng/mL in [3]. Also, the bioavailability in [4] is 16.7%. Also, the results for the area under the curve AUC(0-t) in data set [5] and in [10] were 5870 ng·h/mL and 7500 ng·h/mL, respectively. Besides, in [6], the distribution volume (Vd) was found to be 1.99 L. In addition, it took 0.12 µM to inhibit growth in [1] (MIC). This compound showed a clearance in data set [7] of 22.5 mL/min/kg. Further, the Tmax in data set [8] came out at 3 h. In the data set with HepG2, this compound returned an Activity of 8.8%. For the same compound, the half-life in data set [9] is 1.14 h. Also, the Ratio in data set [11] is given as 3. The compound also had a k el in [12] of 0.000172 s⁻¹.
Compound `O=C(NN1C(=O)CCSC1c1ccccc1[N+](=O)[O-])c1ccncc1` (stereo not drawn) had an MIC in [1] of 2.12 µM. In the data set with HepG2, the Activity is given as 28.8%.
Taken in the same sequence, the figures for `O=C(NN1C(=O)CCSC1c1cccc([N+](=O)[O-])c1)c1ccncc1` (stereo not drawn) were 0.56 µM and 28.6%.
Take `O=C(NN1C(=O)CCSC1c1ccc([N+](=O)[O-])cc1)c1ccncc1` (stereo not drawn): in data set [1], the MIC was 1.11 µM. In addition, the Activity in the data set with HepG2 was 32%.
Taken in the same sequence, the figures for `O=C(NN1C(=O)CCSC1c1ccccc1Cl)c1ccncc1` (stereo not drawn) were 1.15 µM and 20.6%.
Compound `O=C(NN1C(=O)CCSC1c1ccc(Cl)cc1)c1ccncc1` (stereo not drawn) came in with an MIC in data set [1] of 0.575 µM. In the data set with HepG2, this compound yielded an Activity of 26.8%.
As for `O=C(NN1C(=O)CCSC1c1ccccc1Br)c1ccncc1` (stereo not drawn), 0.25 µM was the least that counted as inhibitory in data set [1] (MIC). In the data set on HepG2, this compound registered an Activity of 22.2%.
The matching figures for `O=C(NN1C(=O)CCSC1c1ccc(Br)cc1)c1ccncc1` (stereo not drawn): 0.5 µM and 18.4%.
For the compound `O=C(NN1C(=O)CCSC1c1ccccc1F)c1ccncc1` (stereo not drawn), in data set [1], inhibition of growth (MIC) required 0.6 µM. Besides, in the data set on HepG2, the Activity is 18.6%.
The matching figures for `O=C(NN1C(=O)CCSC1c1cccc(F)c1)c1ccncc1` (stereo not drawn): 0.6 µM and 16.4%.
In turn, `O=C(NN1C(=O)CCSC1c1ccc(F)cc1)c1ccncc1` (stereo not drawn) showed an MIC in data set [1] of 0.3 µM. The same compound gave an Activity in the data set on HepG2 of 18.6%.
The matching figures for `O=C(NN1C(=O)CCSC1c1ccccc1C(F)(F)F)c1ccncc1` (stereo not drawn): 0.52 µM and 24.2%.
Regarding `O=C(NN1C(=O)CCSC1c1cccc(C(F)(F)F)c1)c1ccncc1` (stereo not drawn), in [1], the MIC amounted to 0.52 µM. In the data set on HepG2, this compound came in with an Activity of 26.4%.
Taken in the same sequence, the figures for `O=C(NN1C(=O)CCSC1c1ccc(C(F)(F)F)cc1)c1ccncc1` (stereo not drawn) were 0.13 µM and 20.6%.
The compound `O=C(NN1C(=O)CCSC1Cc1ccco1)c1ccncc1` (stereo not drawn) registered a minimum inhibitory concentration (MIC) in [1] of 41.2 µM. The same compound yielded an Activity in the data set with HepG2 of 18.6%.
The matching figures for `O=C(NN1C(=O)CCSC1Cc1ccc([N+](=O)[O-])o1)c1ccncc1` (stereo not drawn): 4.48 µM and 38.6%.
With `O=C(c1ccncc1)N1N=CCC1(O)C(F)(F)F` (stereo not drawn), the MIC in [1] came out at 0.77 µM.
Same read-out and setting: in the case of `C/C(=N\NC(=O)c1ccncc1)c1ccc(NC(=S)Nc2ccc(F)cc2)cc1` it was 0.45 µM.
On the same count and under the same terms, as for `O=C(NNCc1ccccc1)c1ccncc1`, the figure is 0.2 µg/mL.
Same read-out and setting: as for `O=C(NN=C1CCCCC1)c1ccncc1`, the figure is 0.0004 µM.
For the compound `NNC(=O)c1ccncc1` [ISONIAZID], the Cmax in data set [2] came to 298000 ng/mL; in data set [3], 52300 ng/mL. Further, the F with Rattus norvegicus [13] is listed as 17.36%. In addition, the AUCt was 197090 ng·h/mL in the data set on Rattus norvegicus [14] and 684000 ng·h/mL with Rattus norvegicus [15]. Besides, the volume of distribution (Vd) in [6] is 0.026 L. In data set [1], this compound registered a minimal inhibitory concentration (MIC) of 0.36 µM. Also, the clearance in data set [7] is 0.21 mL/min/kg. Also, the time of peak concentration (Tmax) in data set [8] was found to be 2 h. Besides, the Activity in the data set on HepG2 is recorded as 10%. For the same compound, in data set [12], the k el was 6.67e-05 s⁻¹.
`Cc1c(CN2CCN(c3cccc(C(F)(F)F)c3)CC2)cc(-c2ccccc2)n1NC(=O)c1ccncc1` [SUDOTERB] had a minimum inhibitory concentration (MIC) in data set [1] of 0.25 µg/mL.
